Hits are enriched below; roughly 2.4% of the tested compounds scored in any of these assays.
LGR2 antag – inhibitors of bursicon-induced LGR2 CRE-luciferase signal, primary screen, cell-based, HEK293, CRE-luciferase reporter, bursicon stimulation. Drosophila bursicon receptor LGR2 (rickets). bursicon-stimulated, 4 h. inhibition, % at 9.99 µM. 380,000 compounds, 0.35% hits;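 active = drop in luminescence signal, shown as inhibition above about 50% in the replicate tests, limit read from the data, passing the limit was not always enough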;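 note: agonist challenge used bursicon conditioned medium at about half maximal strength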
EWS-Fli inh – EWS/Fli-driven NR0B1 reporter inhibitors, primary screen, A673 cells, NR0B1 luciferase, luminescence, MLPCN library | inhibition, % at 12.6 µM | viability-normalised | 350,000 compounds, 0.67% hits;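 active = mean inhibition of at least 50% after viability correction, with every replicate also passing that limit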;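 note: firefly luciferase signal divided by Alamar Blue viability fluorescence both relative to DMSO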
E-selectin induc – E-selectin induction in HUVECs, primary screen, imaging, HUVEC, immunofluorescence imaging, single point | P16581 | normalized: neutral wells 0, TNF-alpha wells 100 | activation, % at 7.58 µM | 260,000 compounds, 0.37% hits | AID 686992, 2013;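 active = mean E-selectin-positive cell signal at least 10% of the positive control, reached in at least 60% of replicates, without over 20% cell loss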
Target sequence (P16581 whole entry, looked up): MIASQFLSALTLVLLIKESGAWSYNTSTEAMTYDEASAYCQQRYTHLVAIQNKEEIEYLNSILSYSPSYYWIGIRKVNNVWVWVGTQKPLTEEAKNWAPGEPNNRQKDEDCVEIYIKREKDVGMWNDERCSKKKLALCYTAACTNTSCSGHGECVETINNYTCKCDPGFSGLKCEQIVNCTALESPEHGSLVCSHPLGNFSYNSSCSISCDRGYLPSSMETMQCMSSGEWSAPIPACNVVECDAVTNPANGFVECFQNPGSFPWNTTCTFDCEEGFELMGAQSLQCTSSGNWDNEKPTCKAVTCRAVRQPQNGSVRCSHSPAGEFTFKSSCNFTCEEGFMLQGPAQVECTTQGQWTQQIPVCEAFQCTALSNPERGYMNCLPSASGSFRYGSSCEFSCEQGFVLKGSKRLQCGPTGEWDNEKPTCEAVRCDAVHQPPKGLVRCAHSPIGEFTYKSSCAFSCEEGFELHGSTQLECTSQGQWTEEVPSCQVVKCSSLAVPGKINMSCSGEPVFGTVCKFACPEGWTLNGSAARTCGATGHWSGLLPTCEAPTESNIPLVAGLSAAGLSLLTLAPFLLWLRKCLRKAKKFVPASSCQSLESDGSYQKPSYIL
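System: HUVEC / Compound: single concentration / Signal: immunofluorescence imaging / Read-out: percent E-selectin-positive cells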
rRNA inh HTS – reduced GFP signal of wild-type E. coli, primary screen, bacterial rRNA inhibitor project, GFP/RFP fluorescence, OD600, single point; E. coli WT GFP vs humanized-ribosome RFP mutants, 24 h; stronger effect = lower value; DMSO median 0, no signal -100; GFP signal change (wild-type ribosome), % (test concentration not listed); 350,000 compounds, 1.6% hits; AID 720706, 2013;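 active = significant combined selectivity score with lowered wild-type GFP, culture density cut under 30%, mutant RFP and density less affected; inactive = any of these conditions unmet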
* marks the source's active call; other numbers are inactive results; u = inconclusive; x = not tested or not shown.

SMILES	LGR2 antag	EWS-Fli inh	E-selectin induc	rRNA inh HTS
COc1ccccc1NC(=O)N[C@H]1C=C[C@@H](CC(=O)NCc2ccc(Cl)c(Cl)c2)O[C@H]1CO	11.4	7.4	-0.3	-7.0
CC(C)(C)c1ccc(NC(=S)NCCc2ccccn2)cc1	-9.4	-10.8	0.0	-41.0*
Nc1c(C(=O)NCc2ccco2)c2nc3ccccc3nc2n1CCc1ccccc1	15.9	-0.4	x	-28.1*
COc1ccc(-c2csc3ncn(-c4ccccc4)c(=O)c23)cc1OC	2.3	1.6	x	-4.7
CC(=O)N(CCOc1ccccc1)CCOc1ccccc1	-46.2	-14.5	x	-23.3*
COc1ccc([N+](=O)[O-])c(S(=O)(=O)c2ccccc2)n1	103.9*	25.3	0.1	2.8
CCCC(=O)N1CCC2(CC1)CN(C(=O)C1CCCCC1)[C@H](CO)c1[nH]c3cc(OC)ccc3c12	10.3	-5.1	-0.3	1.5
Cc1ccc(S(=O)(=O)N(C)C[C@H]2Oc3ccc(N(C)C)cc3C(=O)N([C@H](C)CO)C[C@@H]2C)cc1	-0.2	x	-14.7	-1.5
Cc1ccc(NN2C(=O)C=C(c3ccccc3)C2=O)cc1	-22.7	62.8*	7.1	-5.0
CCCNC(=O)Nc1ccc2c(c1)C(=O)N(C)C[C@H](OC)[C@@H](C)CN(Cc1ccncc1)[C@@H](C)CO2	5.3	-8.2	-0.1	0.7
COc1ccc(NS(=O)(=O)c2ccc(-c3cnc(C4CC4)o3)cc2)cc1OC	21.3	u	x	-8.0
O=C(C[C@@H]1CC[C@@H](NC(=O)CC2CC2)[C@H](CO)O1)NCc1ccc(Cl)cc1	8.0	0.1	0.3	1.2
Cc1ccc(S(=O)(=O)N[C@H]2C=C[C@H](CC(=O)NCCc3ccncc3)O[C@@H]2CO)cc1	0.1	-3.5	0.1	2.1
CCCCSCCCNC(=S)Nc1ccccc1C	-15.9	15.2	0.2	-16.9
Cc1ccc(NC(=O)/C=C/c2ccc3c(c2)OCO3)cc1S(=O)(=O)N1CCOCC1	20.0	-12.1	1.0	-20.4*
COC(=O)N=Nc1c(O)[nH]c2ccc(Br)cc12	-2.9	6.0	0.1	2.1
O=C(O)c1ccc(COc2ccc3ccccc3c2)o1	-107.6	-57.0	0.6	-17.1*
C[C@H](CO)N1C[C@H](C)[C@H](CN(C)Cc2ccncc2)Oc2ccc(NC(=O)CCC(F)(F)F)cc2CC1=O	12.9	x	314.2*	1.0
C=CCN=C1NN=C(c2cc(C)n(CC=C)c2C)CS1	11.6	79.5*	x	19.6
OC[C@@H]1[C@H](c2ccc(C#Cc3ccccc3)cc2)[C@H]2CN(CC3CCOCC3)CCCCN12	1.9	-17.6	-0.3	3.0
CC[C@H]1CC=CC[C@H](C)Oc2ccccc2C(=O)N(C)[C@@H](Cc2ccccc2)C(=O)N1 (mixture of isomers)	x	x	x	-23.1
Cc1cc(C)c2c3c(c(-c4ccccc4)n2n1)c(=O)n(C)c(=O)n3C	5.4	2.1	-0.7	12.9
O=C(c1cnccn1)N1CC2(C1)[C@H](c1ccccc1)[C@@H](CO)N2C(=O)c1ccccc1	6.8	3.8	0.1	0.6
C[C@H](CO)N1C[C@H](C)[C@H](CN(C)S(=O)(=O)c2ccccc2)Oc2c(NC(=O)C3CCOCC3)cccc2C1=O	5.9	8.0	31.3*	4.1
C[C@@H]1CN([C@@H](C)CO)C(=O)c2cc(NC(=O)c3ccncc3)ccc2O[C@H]1CN(C)Cc1ccc(C(F)(F)F)cc1	1.9	7.2	-8.4	-5.7
SMILES	LGR2 antag	EWS-Fli inh	E-selectin induc	rRNA inh HTS
O=C(Cc1csc(NC(=O)Nc2ccc(Cl)cc2)n1)NCc1cccnc1	-2.1	-29.7	-0.1	-31.8*
CCOC(=O)c1sc(Nc2nc(C)cc(C)n2)nc1C	4.6	53.9*	1.3	9.0
CCCC(=O)N1CCC2(CC1)CN(C(=O)C1CCOCC1)[C@@H](CO)c1[nH]c3cc(OC)ccc3c12	23.3	-4.4	-0.2	4.3
C/C(=N\Nc1ccc(C(=O)O)cc1)c1ccc2c(c1)Nc1ccccc1S2	-50.4	-44.9	x	-45.3*
COc1cc(/C=C2\SC(=S)N(C(C(=O)O)c3ccccc3)C2=O)cc(OC)c1OC (stereo unspecified)	16.7	-4.2	x	-26.3*
Cc1oc2cc(O)ccc2c(=O)c1Oc1ccccc1	8.7	x	x	x
COc1cccc(/C=N/Nc2snc(SC)c2C#N)c1	-41.9	x	x	x
COc1ccccc1NC(=O)/C(=C\c1cccnc1)NC(=O)c1ccccc1	-0.9	5.4	x	0.8
C[C@H](CO)N1C[C@H](C)[C@H](CN(C)C(=O)NC2CCCCC2)OCCCC[C@H](C)Oc2ccc(NC(=O)Nc3cccc4ccccc34)cc2C1=O	18.1	15.6	0.0	1.9
O=c1c(/C=N/O)c(Nc2ccccc2)nc2ccccn12	-2.1	11.9	x	-19.8*
CS/C(=N\S(=O)(=O)c1cccs1)Nc1cccc(Cl)c1C	3.1	-1.9	-0.1	-44.4*
Nn1cnc2c(c1=O)C1(CCCCC1)Cc1ccccc1-2	1.3	x	-0.1	x
CCCCNC(=S)NNC(=O)c1c(Cl)c(C)nn1C	6.5	70.7*	x	-1.8
CC(C)CC#Cc1cnc2c(c1)C(=O)N([C@@H](C)CO)C[C@H](C)[C@@H](CN(C)S(=O)(=O)c1cccs1)O2	2.0	14.1	-0.4	0.8
COc1cccc(-c2ccc(SCC(=O)c3ccccc3)nn2)c1	-58.5	-21.1	0.0	-26.9*
Cc1ccc(C(=O)c2coc3cc([N+](=O)[O-])c(O)c([N+](=O)[O-])c23)cc1	-13.3	-11.5	-1.3	-48.3*
COc1ccccc1C#Cc1ccc([C@H]2[C@H](C#N)N(C(=O)C3CCCC3)[C@H]2CO)cc1	79.8*	3.7	-0.1	-0.6
C[C@@H]1CN([C@H](C)CO)C(=O)Cc2cc(NC(=O)c3ccncc3)ccc2O[C@H]1CN(C)S(C)(=O)=O	8.1	1.2	447.3*	-0.7
COc1cc2c(cc1OC)C(C)N(C(=O)c1cc(C)on1)CC2 (stereo unspecified)	-7.3	52.9*	x	9.7
C[C@H](CO)N1C[C@H](C)[C@@H](CN(C)Cc2ccc(C(F)(F)F)cc2)Oc2c(NC(=O)CCCCCC(=O)Nc3ccccc3N)cccc2C1=O	0.9	x	0.0	-6.9
CCOc1ccccc1NC(=O)c1ccc(OCC)c([N+](=O)[O-])c1	5.3	0.4	x	14.6
CCCC[C@@H](O)C1=C(COc2ccccc2)C[C@H]2C(=O)N(Cc3ccccc3)C(=O)[C@H]2[C@H]1CO	x	3.8	x	x
O=C(c1ccc(-c2ccccc2)c(F)c1)C1CCCN(CCCn2cccn2)C1 (stereo unspecified)	1.9	25.8	5.2	-22.2*
CCN(c1ccccc1)S(=O)(=O)c1cc(OC)ccc1OC	5.0	x	x	x
COc1cccc(NC(=O)N[C@@H]2C=C[C@@H](CC(=O)N3CCN(C)CC3)O[C@@H]2CO)c1	-6.1	4.9	0.6	1.3
CNC(=S)N(CCc1c(C)[nH]c2ccc(OC)cc12)Cc1ccco1	-9.4	-13.8	0.0	-22.5*

Screens as filed in PubChem.
